The Kd is the constant that tells how readily two partners part at equilibrium. Low readings indicate a tighter complex, high ones a looser complex. The EC50 is the midpoint of the concentration-response curve. Low values mean greater potency, high ones weaker potency.

This note sets out measurements from ChEMBL document CHEMBL1143161, “Non-charged thiamine analogs as inhibitors of enzyme transketolase” (Bioorg Med Chem Lett, 2008).

SMILES strings stand for the structures. Where only a bound is given, the exact number is not on record here.

For assay [1], the target named is T1, Transketolase (Homo sapiens, UniProt P29401).
T1 sequence (P29401 whole entry): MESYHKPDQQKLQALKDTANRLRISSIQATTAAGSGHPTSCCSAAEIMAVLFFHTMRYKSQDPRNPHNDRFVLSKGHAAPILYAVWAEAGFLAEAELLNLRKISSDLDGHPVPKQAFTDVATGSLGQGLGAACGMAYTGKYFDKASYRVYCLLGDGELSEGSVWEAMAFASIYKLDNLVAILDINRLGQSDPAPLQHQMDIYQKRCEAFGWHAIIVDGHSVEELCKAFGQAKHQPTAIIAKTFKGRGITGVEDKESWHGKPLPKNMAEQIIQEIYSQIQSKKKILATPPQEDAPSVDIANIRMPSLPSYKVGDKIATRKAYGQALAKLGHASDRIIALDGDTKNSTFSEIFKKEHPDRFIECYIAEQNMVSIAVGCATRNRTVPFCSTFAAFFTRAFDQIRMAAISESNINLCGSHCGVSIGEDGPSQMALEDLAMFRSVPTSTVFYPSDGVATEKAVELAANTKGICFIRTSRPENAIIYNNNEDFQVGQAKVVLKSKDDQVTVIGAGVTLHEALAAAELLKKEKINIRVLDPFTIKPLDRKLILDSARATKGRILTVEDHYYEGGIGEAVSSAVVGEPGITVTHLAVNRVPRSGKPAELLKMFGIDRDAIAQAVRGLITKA
The assay is described as follows: Inhibition of apo-transketolase by coupled TPPK/Apo-TK enzymatic assay. In short, it runs like this: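 Each compound was first checked for pyrophosphorylation by TPPK, with thiamine as the control substrate; pyrophosphorylation was scored relative to thiamine. Compounds were then tested for competition with TPP in inhibiting TK activity. Kd is the average of at least three experiments, with data within 2-fold of the mean.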

Assay [2] deals with T1, Transketolase. Put plainly: Inhibition of apo-transketolase.
Assay [3] addresses T1, Transketolase. Put plainly: Inhibition of transketolase in human HCT116 cells. The class given is cell-based, HCT-116. In short, it runs like this: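 Cellular TK assay in human colon cancer HCT-116 cells, run in triplicate. EC50 reported as the average, with data within 4-fold of the mean.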

`CC(=O)Nc1ncc(Cc2csc(CCO)c2C)c(N)n1`: the Kd came out at 0.003 µM on Transketolase [1] and 1.1 µM at Transketolase [2]. On Transketolase [3], this compound registered an EC50 of 6.3 µM.

On to `Cc1c(Cc2cnc(N)nc2N)csc1CCO`, for which, on Transketolase [2], the Kd turned out to be 2.2 µM. The compound also registered an EC50 on Transketolase [3] of 8.5 µM.

In the case of `Cc1c(Cc2cnc(-c3ccccc3)nc2N)csc1CCO`, the figures for the Kd on Transketolase [1] and on Transketolase [2] were 0.23 µM and above 500 µM, respectively. Also, the EC50 on Transketolase [3] is above 10 µM.

With `Cc1c(Cc2cnc(C(C)C)nc2N)csc1CCO`, the values for the Kd on Transketolase [1] and at Transketolase [2] were 0.064 µM and above 500 µM, respectively. The compound further had an EC50 at Transketolase [3] of 2.6 µM.

Consider `Cc1c(Cc2cnc(C3CC3)nc2N)csc1CCO`, for which the values for the Kd at Transketolase [1] and at Transketolase [2] were 0.06 µM and above 500 µM, respectively. The EC50 on Transketolase [3] came out at 0.66 µM.

Regarding `Cc1ncc(Cc2[nH]nc(CCO)c2C)c(N)n1`, the EC50 at Transketolase [3] was determined as 17 µM.

Turning to `Cc1ncc(Cc2nn(C)c(CCO)c2C)c(N)n1`, the midpoint of the response on Transketolase [3], the EC50, lay at 4.7 µM.

For `Cc1ncc(Cc2c(C)c(CCO)nn2C)c(N)n1`, the EC50 on Transketolase [3] stood at 1.1 µM.

The compound `Cc1c(Cc2cncnc2N)csc1CCO` came in with a Kd on Transketolase [2] above 100 µM. At Transketolase [3], this compound gave an EC50 of 52 µM.

In turn, `Cc1c(Cc2cnc(C(F)(F)F)nc2N)csc1CCO` had a Kd on Transketolase [1] of 0.063 µM. Besides, on Transketolase [3], the EC50 is 25 µM.

For `Cc1ccc(Cn2c(C)c(CCO)sc2=O)c(N)n1`, at Transketolase [2], the Kd was above 500 µM. In addition, the EC50 at Transketolase [3] was found to be 3.24 µM.

At Transketolase [2], `Cc1ncc(Cn2c(C)c(CCO[P@@](=O)(O)OP(=O)(O)O)sc2=O)c(N)n1` showed a Kd of 0.016 µM.

For `Cc1ncc(Cc2csc(CCO)c2C)c(N)n1` [3-DEAZATHIAMINE], the Kd was 0.012 µM at Transketolase [1] and 18 µM at Transketolase [2]. Besides, a half-maximal response on Transketolase [3] (EC50) required 1.2 µM.

`Cc1ncc(C[n+]2csc(CCO)c2C)c(N)n1` [THIAMINE ION] showed a dissociation constant Kd at Transketolase [2] of 6800 µM.

On to `Cc1ncc(Cn2c(C)c(CCO)sc2=O)c(N)n1` [THIAMINE THIAZOLONE], for which the Kd at Transketolase [2] stood at 34 µM. The compound further gave an EC50 at Transketolase [3] of 2.71 µM.
